# Legend:
# Pseudomonas aeruginosa [1] = assay: Antibacterial activity against Pseudomonas aeruginosa ATCC 27853 after 72 hrs by serial sub-cultivation method; assay type: functional; conditions: ATCC 27853, 72 h
# Procedure, shortened: (§1)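 MBC was found by serial sub-cultivation of 2 µl from the MIC wells into plates holding 100 µl broth per well, then incubation for 72 h. MBC is the lowest concentration with no visible growth, i.e. 99.5% killing of the original inoculum. Bacterial inoculum was 1.0 × 10^4 cfu per well in LB broth. Duplicate, repeated three times.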
# Salmonella typhimurium [2] = assay: Antibacterial activity against Salmonella Typhimurium ATCC 13311 after 72 hrs by serial sub-cultivation method; assay type: functional, Salmonella enterica subsp. enterica serovar Typhimurium; conditions: Salmonella enterica, ATCC 13311, 72 h; procedure, shortened: as §1
# Micrococcus flavus [3] = assay: Antibacterial activity against Micrococcus flavus ATCC 10240 after 72 hrs by serial sub-cultivation method; assay type: functional; conditions: ATCC 10240, 72 h; procedure, shortened: as §1
# Bacillus cereus [4] = assay: Antibacterial activity against Bacillus cereus clinical isolate after 72 hrs by serial sub-cultivation method; assay type: functional; procedure, shortened: as §1
# Micrococcus flavus [5] = assay: Antibacterial activity against Micrococcus flavus ATCC 10240 after 24 hrs; assay type: functional; conditions: ATCC 10240, 24 h
# Procedure, shortened: (§2)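 Broth microdilution MIC in 96-well plates. Compounds in LB broth with bacterial inoculum of 1.0 × 10^4 cfu per well, from suspensions adjusted with sterile saline to 1.0 × 10⁵ CFU/ml. Incubated 24 h at […] as printed. MIC taken as the lowest concentration with no visible growth under the binocular microscope. OD at 655 nm also read against blank. Streptomycin and ampicillin as positive controls. Duplicate, repeated three times.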
# Bacillus cereus [6] = assay: Antibacterial activity against Bacillus cereus clinical isolate after 24 hrs; assay type: functional; procedure, shortened: as §2
# Escherichia coli [7] = assay: Antibacterial activity against Escherichia coli ATCC 35210 after 72 hrs by serial sub-cultivation method; assay type: functional; conditions: ATCC 35210, 72 h; procedure, shortened: as §1
# Salmonella typhimurium [8] = assay: Antibacterial activity against Salmonella Typhimurium ATCC 13311 after 24 hrs; assay type: functional, Salmonella enterica subsp. enterica serovar Typhimurium; conditions: Salmonella enterica, ATCC 13311, 24 h; procedure, shortened: as §2
# Listeria monocytogenes [9] = assay: Antibacterial activity against Listeria monocytogenes NCTC 7973 after 72 hrs by serial sub-cultivation method; assay type: functional; conditions: NCTC 7973, 72 h; procedure, shortened: as §1
# Escherichia coli [10] = assay: Antibacterial activity against Escherichia coli ATCC 35210 after 24 hrs; assay type: functional; conditions: ATCC 35210, 24 h; procedure, shortened: as §2
# Pseudomonas aeruginosa [11] = assay: Antibacterial activity against Pseudomonas aeruginosa ATCC 27853 after 24 hrs; assay type: functional; conditions: ATCC 27853, 24 h; procedure, shortened: as §2
# Proteus mirabilis [12] = assay: Antibacterial activity against Proteus mirabilis after 72 hrs by serial sub-cultivation method; assay type: functional; procedure, shortened: as §1
# Proteus mirabilis [13] = assay: Antibacterial activity against Proteus mirabilis after 24 hrs; assay type: functional; procedure, shortened: as §2
# Staphylococcus aureus [14] = assay: Antibacterial activity against Staphylococcus aureus ATCC 6538 after 24 hrs; assay type: functional; conditions: ATCC 6538, 24 h; procedure, shortened: as §2
# Staphylococcus aureus [15] = assay: Antibacterial activity against Staphylococcus aureus ATCC 6538 after 72 hrs by serial sub-cultivation method; assay type: functional; conditions: ATCC 6538, 72 h; procedure, shortened: as §1
# Listeria monocytogenes [16] = assay: Antibacterial activity against Listeria monocytogenes NCTC 7973 after 24 hrs; assay type: functional; conditions: NCTC 7973, 24 h; procedure, shortened: as §2
# Talaromyces funiculosus [17] = assay: Antifungal activity against Penicillium funiculosum ATCC 36839 after 72 hrs by serial dilution method; assay type: functional; conditions: ATCC 36839, 72 h
# Procedure, shortened: (§3)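 Fungi were kept on malt agar at 4 °C and sub-cultured monthly. Spores were washed off the agar with sterile 0.85% saline containing 0.1% Tween 80 (v/v). Modified microdilution in 96-well plates. MIC is the lowest concentration with no visible growth under the binocular microscope. Inoculum checked on malt agar for contamination and validity.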
# Aspergillus niger [18] = assay: Antifungal activity against Aspergillus niger ATCC 6275 after 72 hrs by serial dilution method; assay type: functional; conditions: ATCC 6275, 72 h; procedure, shortened: as §3
# Talaromyces funiculosus [19] = assay: Antifungal activity against Penicillium funiculosum ATCC 36839 after 72 hrs by serial sub-cultivation method; assay type: functional; conditions: ATCC 36839, 72 h
# Procedure, shortened: (§4)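 MFC was found by serial sub-cultivation of 2 µl into plates holding 100 µl broth per well, then incubation 72 h at 28 °C. MFC is the lowest concentration with no visible growth, taken as 99.5% killing of the original inoculum. Spore inocula came from malt agar cultures washed with 0.85% saline and 0.1% Tween 80.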
# Aspergillus flavus [20] = assay: Antifungal activity against Aspergillus flavus ATCC 9643 after 72 hrs by serial sub-cultivation method; assay type: functional; conditions: ATCC 9643, 72 h; procedure, shortened: as §4
# Trichoderma viride [21] = assay: Antifungal activity against Trichoderma viride IAM 5061 after 72 hrs by serial dilution method; assay type: functional; conditions: IAM 5061, 72 h; procedure, shortened: as §3
# Trichoderma viride [22] = assay: Antifungal activity against Trichoderma viride IAM 5061 after 72 hrs by serial sub-cultivation method; assay type: functional; conditions: IAM 5061, 72 h; procedure, shortened: as §4
# Aspergillus versicolor [23] = assay: Antifungal activity against Aspergillus versicolor ATCC 11730 after 72 hrs by serial sub-cultivation method; assay type: functional; conditions: ATCC 11730, 72 h; procedure, shortened: as §4
# Fulvia fulva [24] = assay: Antifungal activity against Fulvia fulva TK 5318 after 72 hrs by serial dilution method; assay type: functional; conditions: TK 5318, 72 h; procedure, shortened: as §3
# Fulvia fulva [25] = assay: Antifungal activity against Fulvia fulva TK 5318 after 72 hrs by serial sub-cultivation method; assay type: functional; conditions: TK 5318, 72 h; procedure, shortened: as §4
# Aspergillus fumigatus [26] = assay: Antifungal activity against Aspergillus fumigatus plant isolate after 72 hrs by serial dilution method
# Aspergillus niger [27] = assay: Antifungal activity against Aspergillus niger ATCC 6275 after 72 hrs by serial sub-cultivation method; assay type: functional; conditions: ATCC 6275, 72 h; procedure, shortened: as §4
# Penicillium ochrochloron [28] = assay: Antifungal activity against Penicillium ochrochloron ATCC 9112 after 72 hrs by serial dilution method; assay type: functional; conditions: ATCC 9112, 72 h; procedure, shortened: as §3
# Penicillium ochrochloron [29] = assay: Antifungal activity against Penicillium ochrochloron ATCC 9112 after 72 hrs by serial sub-cultivation method; assay type: functional; conditions: ATCC 9112, 72 h; procedure, shortened: as §4
# Aspergillus fumigatus [30] = assay: Antifungal activity against Aspergillus fumigatus plant isolate after 72 hrs by serial sub-cultivation method
# Aspergillus versicolor [31] = assay: Antifungal activity against Aspergillus versicolor ATCC 11730 after 72 hrs by serial dilution method; assay type: functional; conditions: ATCC 11730, 72 h; procedure, shortened: as §3
# Aspergillus flavus [32] = assay: Antifungal activity against Aspergillus flavus ATCC 9643 after 72 hrs by serial dilution method; assay type: functional; conditions: ATCC 9643, 72 h; procedure, shortened: as §3
MIC (Micrococcus flavus [5]) [µM],MIC (Bacillus cereus [6]) [µM],MIC (Salmonella typhimurium [8]) [µM],MIC (Escherichia coli [10]) [µM],MIC (Pseudomonas aeruginosa [11]) [µM],MIC (Proteus mirabilis [13]) [µM],MIC (Staphylococcus aureus [14]) [µM],MIC (Listeria monocytogenes [16]) [µM],Structure (SMILES),MBC (Pseudomonas aeruginosa [1]) [µM],MBC (Salmonella typhimurium [2]) [µM],MBC (Micrococcus flavus [3]) [µM],MBC (Bacillus cereus [4]) [µM],MBC (Escherichia coli [7]) [µM],MBC (Listeria monocytogenes [9]) [µM],MBC (Proteus mirabilis [12]) [µM],MBC (Staphylococcus aureus [15]) [µM],further results
86,43,172,172,172,172,172,258,CN[C@@H]1[C@H](O[C@H]2[C@H](O[C@H]3[C@H](O)[C@@H](O)[C@H](N=C(N)N)[C@@H](O)[C@@H]3N=C(N)N)O[C@@H](C)[C@]2(O)C=O)O[C@@H](CO)[C@H](O)[C@H]1O [STREPTOMYCIN],344,344,172,86,344,516,344,344,–
10.5,20.9,10.5,20.9,15.7,41.8,10.5,20.9,COc1cc(/C=C2\S/C(=N\c3nc(C45CC6CC(CC(C6)C4)C5)cs3)NC2=O)cc(OC)c1O,41.8,15.7,20.9,20.9,41.8,41.8,62.7,15.7,MIC (Talaromyces funiculosus [17]): 10.5 µM; MIC (Aspergillus niger [18]): 10.5 µM; MFC (Talaromyces funiculosus [19]): 20.9 µM; MFC (Aspergillus flavus [20]): 20.9 µM; MIC (Trichoderma viride [21]): 10.5 µM; MFC (Trichoderma viride [22]): 20.9 µM; MFC (Aspergillus versicolor [23]): 20.9 µM; MIC (Fulvia fulva [24]): 5.2 µM; MFC (Fulvia fulva [25]): 20.9 µM; MIC (Aspergillus fumigatus [26]): 15.7 µM; MFC (Aspergillus niger [27]): 20.9 µM; MIC (Penicillium ochrochloron [28]): 5.2 µM; MFC (Penicillium ochrochloron [29]): 10.5 µM; MFC (Aspergillus fumigatus [30]): 20.9 µM; MIC (Aspergillus versicolor [31]): 15.7 µM; MIC (Aspergillus flavus [32]): 10.5 µM

# Reference: ChEMBL document CHEMBL1157665, “Novel 4-thiazolidinone derivatives as potential antifungal and antibacterial drugs” (2010)
